Published values gathered from unrelated publications.
Compare with care: the assays were run in different laboratories.
Target: Serine/threonine-protein kinase PAK 3 (PAK3, Homo sapiens, UniProt O75914)

SMILES	assay	setting	endpoint	value
Cc1sc(C(=O)NC2COC2)cc1-n1cc(NC(=O)Nc2c(F)cccc2Cl)cn1	enzyme activity, inhibitor	10 µM	remaining activity	114%
CC(C)(O)[C@H]1CC[C@H](Nc2ccc3ncc(-c4cccc(C(F)(F)F)c4)n3n2)CC1	enzyme activity, inhibitor	1 µM	remaining activity	94.2%
CN1CC(Oc2cnc(C#N)cc2-c2ccn3nc(NC(=O)C4CC4)cc3c2)C1	enzyme activity, inhibitor	1 µM	inhibition	-10%
COc1ccccc1N1CCN(c2ncnc3[nH]nc(Br)c23)CC1	enzyme activity, inhibitor	1 µM	inhibition	-12%
N#CC1(c2ccccn2)CCN(Cc2cc(C(=O)N3CCCC3)c(=O)n3ccccc23)CC1	cell-free assay, competition with immobilised ligand	1 µM	remaining binding	100%
COc1cc2ncnc(Nc3ccc(Oc4ccccc4)c(C)c3C)c2cc1OC	enzyme activity, inhibitor	1 µM	inhibition	10%
N#CCCc1ccc2c(c1)-c1[nH]c3ccc([N+](=O)[O-])cc3c1CC(=O)N2	cell-free assay	0.5 µM	remaining signal	97.1%
O=C(Nc1cnn(-c2csc(C(=O)NC3COC3)c2)c1)Nc1c(F)cccc1Cl	enzyme activity, inhibitor	5 µM	remaining activity	64.2%
O=C(N[C@H]1CCCCC/C=C\C2C[C@@]2(C(=O)O)NC(=O)[C@@H]2C[C@@H](Oc3ccncc3)CN2C1=O)OC1CCCC1 (stereo partly drawn)	binding, competition with immobilised ligand	1 µM	remaining binding	88%
COc1cc2ncnc(Nc3ccc(F)c(Cl)c3)c2cc1OCCCN1CCOCC1	cell-free assay	0.5 µM	remaining signal	106%
CCCOc1ccc(OC)c(F)c1C(=O)c1ccc(C(=O)N[C@@H]2CNC[C@H]2NC(=O)c2ccc3[nH]ncc3c2)cc1	enzyme activity, inhibitor	10 µM	remaining activity	51%
Cc1ccc(Nc2nccc(N(C)c3ccc4c(C)n(C)nc4c3)n2)cc1S(N)(=O)=O	enzyme activity, inhibitor	0.3 µM	inhibition	29%
CN(C)CC#Cc1ccc(OCCCc2sc(N3CCc4cccc(C(=O)Nc5nc6ccccc6s5)c4C3)nc2C(=O)O)c(F)c1	cell-free assay, competition with immobilised ligand	1 µM	remaining binding	97%
O=C1NC(=O)c2cc(Nc3ccc(F)cc3)c(Nc3ccc(F)cc3)cc21	cell-free assay	0.5 µM	remaining signal	99.4%
COc1cc(-c2cn(C3CCc4ccccc4N(CC(F)(F)F)C3=O)nn2)ccc1-n1ccc(C)n1 (stereo not drawn)	cell-free assay, competition with immobilised ligand	1 µM	remaining binding	100%
Nc1ncnc2occ(-c3ccc(NC(=O)Nc4cc(C(F)(F)F)ccc4F)cc3)c12	cell-free assay, inhibitor	20 µM	remaining signal	14%
CC(C)(C)c1nc2c(s1)c1nc(N)ncc1c1ccc(NS(=O)(=O)c3c(F)cccc3F)c(F)c12	enzyme activity, inhibitor, radiometric	1 µM	remaining activity	87%
O=C(O)c1cc(-c2ccc(C3CCNCC3)cc2)c2ccc(-c3ccc(C(F)(F)F)cc3)cc2c1	cell-free assay, competition with immobilised ligand	1 µM	remaining binding	100%
